# Measured values as given in PubChem BioAssay AID624466 (The Scripps Research Institute Molecular Screening Center, 2012).
# About 5,400 (1.5%) of roughly 360,000 compounds were called active. This excerpt belongs to a sample that is enriched for actives. Unmarked numbers belong to inactive results.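 Rule for the calls: active = inhibition above a per-plate cutoff, the mean inhibition of test compounds on that plate plus 3 SD (cut at about 49% in these data); inactive = the rest.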
# Molecular target: Trace amine-associated receptor 1 (Homo sapiens) (UniProt Q96RJ0)
# Experiment: human TAAR1 antagonists, primary screen, Fluo-8 calcium fluorescence, CHO RD-HGA16 cells (AID 624466);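 note: 0% = DMSO plus EC80 beta-PEA response and 100% = DMSO alone without agonist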
# Conditions: CHO RD-HGA16 TAAR1, Fluo-8 calcium fluorescence, antagonist; at 3 µM; stronger effect = higher value
# How it was run: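 Test system – hTAAR1-expressing CHO RD-HGA16 cells, Gα16-coupled · Reagent – β-PEA at EC80 concentration, post-compound challenge · Compound dosing – 3 µM, single point · Timing – 140 s kinetic read after compound, 140 s after agonist · Detection – Fluo-8 intracellular calcium dye fluorescence, real-time kinetic reads · Control set – DMSO and EC80 PEA controls · Repeats – n of 1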
# Sequence of Trace amine-associated receptor 1 (Homo sapiens) (Q96RJ0 whole entry, looked up): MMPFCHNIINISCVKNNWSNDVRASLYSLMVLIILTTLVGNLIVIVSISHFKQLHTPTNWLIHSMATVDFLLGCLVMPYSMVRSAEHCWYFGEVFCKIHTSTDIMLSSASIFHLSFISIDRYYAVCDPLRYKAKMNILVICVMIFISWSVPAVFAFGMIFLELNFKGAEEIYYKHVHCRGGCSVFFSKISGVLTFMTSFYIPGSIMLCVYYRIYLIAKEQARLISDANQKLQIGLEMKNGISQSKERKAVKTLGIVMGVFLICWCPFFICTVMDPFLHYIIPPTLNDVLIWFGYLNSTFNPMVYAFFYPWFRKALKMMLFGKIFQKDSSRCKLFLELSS
row,Structure (SMILES),inhibition
1,COc1ccc(S(=O)(=O)N2CCC(C(=O)NCCC(=O)NCc3cccc(OC)c3)CC2)cc1,-10.5%
2,O=C(N[C@H](C(=O)N1CCC[C@H]1C(=O)NCCc1ccccc1Cl)c1ccccc1)c1ccccc1,56.7% (active)
3,O=C(NNC(=S)Nc1ccc(Br)cc1Cl)c1ccco1,-2.77%
4,Cc1ccc(C)c(CN2CCC(CNC(=O)C3CCCN(c4ncnc5c4nc4n5CCCCC4)C3)CC2)c1 (centres undefined),-10.2%
5,C/C(N)=C(/C#N)C(=O)COC(=O)c1cc(-c2ccc(C)cc2)nc2ccccc12,-4.69%
6,NC(N)=N/N=C/c1ccc(OCc2ccc(Cl)cc2Cl)cc1,73.3% (active)
7,O=C(NCCN1CCOCC1)c1ccc(/C=C2\Sc3ccccc3N(Cc3ccc(F)cc3)C2=O)cc1,70.2% (active)
8,COc1ccc(S(=O)(=O)N(CC(=O)N/N=C/c2ccc(C(=O)O)cc2)Cc2ccccc2)cc1OC,-28.3%
9,COc1ccccc1-c1ccc([C@@H]2C[C@H]3[C@H](CON3C)CN2S(=O)(=O)c2cc(Cl)cc(Cl)c2)cc1,-24.5%
10,Cc1cccc(-c2nc3ccc(C(=O)NCCN4CCN(C)CC4)cc3nc2-c2cccc(C)c2)c1,-13.7%
11,O=C(Nc1ccccc1)c1ccc2nsnc2c1,-3.37%
12,CCN(CC)C(=O)CCC(=O)Nc1ccc(C(=O)OC)cc1,-5.5%
13,O=C(Nc1ccc(N2CCN(C(=O)C3CC3)CC2)cc1)c1cccs1,16.4%
14,COc1ccc(CCNC(=O)c2nnc(CS(=O)(=O)c3ccccc3)o2)cc1OC,-2.06%
15,Cc1onc(-c2ccccc2)c1-c1nnc(COC(=O)c2ccc(N(C)C)cc2)o1,73.5% (active)
16,COc1ccc(CNC(=O)CN2C(=O)c3ccccc3S2(=O)=O)cc1,17.9%
17,COc1ccc(OC)c(CN2C(=O)CCC2(C)c2nnnn2Cc2ccccc2)c1 (centres undefined),-20.4%
18,CC(=NNC(N)=O)c1ccc(Cl)c(-n2cccc2)c1,-7.84%
19,Cc1cccc(C)c1NC(=O)CNC(=O)Cc1ccc(Br)cc1,-2.34%
20,O=C1NC[C@H](CCCCN2C[C@H](Cc3ccccc3)N(Cc3ccccc3)C(=O)C2=O)N(CCc2ccc(O)cc2)C1=O,-9.2%
21,CCS(=O)(=O)c1ccc(-c2cccc(NC(=O)c3ccc(Br)o3)c2)nn1,13.4%

row,Structure (SMILES),inhibition
1,O=S1(=O)c2ccc(Br)cc2-n2nncc2CN1Cc1cccc(Cl)c1,3.33%
2,N#C/C(=C/c1ccc(N2CCCCC2)o1)C(=O)NCCc1c[nH]c2ccccc12,57.6% (active)
3,CCNC(=O)c1cc2c(c(-c3cccc(-c4cncnc4)c3)n1)[C@H](CCO)N(C(C)=O)C2,-0.11%
4,CCOc1ccc(Cn2nnc(C(=O)NCc3ccccc3)c2N)cc1,55.6% (active)
5,O=C(NCCC1=CCCCC1)c1ccc(-n2cncn2)cc1,-0.95%
6,COc1ccc(CCNC(=O)C(=O)NCC2OCCN2S(=O)(=O)c2ccc(F)cc2)cc1OC (centres undefined),-12%
7,C[C@H](O)[C@@H]1C(=O)N2CCc3c([nH]c4c(-c5ccc6c(c5)OCO6)cccc34)[C@@H]2C[C@@H]1N(C)C(=O)c1ccco1,60.8% (active)
8,CN(C(=O)COC(=O)CCCc1c[nH]c2ccccc12)c1c(N)n(Cc2ccccc2)c(=O)[nH]c1=O,2.09%
9,CSCc1ccc(C(=O)Nc2cc(C)cc(C)c2)cc1,16.7%
10,CCC(C(=O)Nc1ccc(C(C)C)cc1)c1ccccc1 (centres undefined),83.9% (active)
11,CCN=C1SC(CC(=O)Nc2ccc(C)cc2)C(=O)N1CC (centres undefined),57.5% (active)
12,CCC(C)c1ccc(NC(=O)COC(=O)C2CCCC2)cc1 (centres undefined),5.25%
13,CC(=O)Nc1ccc(NC(=O)CCN2C(=O)C3CC=CCC3C2=O)cc1 (centres undefined),-7.1%
14,COc1cccc(CNC(=O)[C@H]2CCCN2C(=O)[C@H]2CCCN2C(=O)C2CCCCC2)c1,-16.5%
15,COc1ccc(C(=O)NCC[N+](C)(C)C)cc1,-19.6%
16,CC(=O)Nc1ccccc1OC(C)C(=O)N1CCC(C)CC1 (centres undefined),-3.93%
17,CCCCCCCCN1C(=O)[C@@H](CC(=O)NCCCC)C[C@@]2(C(=O)OC)C1=C[C@H](C(C)(C)C)O[C@@H]2C,-28.5%
18,CNC(=O)C1CC(=O)N(Cc2ccc3c(c2)OCO3)C(=Nc2ccc(F)cc2)S1 (centres undefined),11.3%
19,CCOC(=O)C1=C(NC(=S)NC(=O)c2ccccc2)c2ccccc2CC1(C)C,59.3% (active)
20,Cc1c(C(=O)NCc2ccc(C#N)cc2)sc(=O)n1Cc1ccc(C(=O)N(C)C)cc1,0.09%
21,CC(C)(C)C(c1nc2ccccc2[nH]1)n1c(Cc2csc3ccccc23)nc2ccccc21 (centres undefined),11.6%

row,Structure (SMILES),inhibition
1,CN(CC(=O)Nc1c(Cl)cccc1Cl)C(=O)CNC(=O)C1CCCCC1,-8.13%
2,CSc1ncccc1C(=O)N1CCCC(Nc2ccc(F)c(F)c2)C1 (centres undefined),4.84%
3,COc1ccc(C(=O)Nc2ccccc2C(=O)N/N=C/c2ccc(O)c(OC)c2)cc1,62.8% (active)
4,Cc1cc(Br)ccc1NC(=O)c1cnc(N2CCN(c3ccccn3)CC2)c2ccccc12,67.1% (active)
5,COc1ccc2nc3n(c(=O)c2c1)-c1ccc(Cl)cc1C(=O)NC3Cc1ccccc1 (centres undefined),25.3%
6,O=C(COC(=O)c1cc(S(=O)(=O)N2CCOCC2)ccc1Cl)NCCc1ccccc1,-6.27%
7,CC(C)(C)OC(=O)NCCCCCNC(=O)c1nc[nH]c1C(=O)NCc1ccccc1,60% (active)
8,O=C(C(=O)N1CCC(c2ccccc2)CC1)c1ccccc1,-1.49%
9,C[N+](C)(C)CCNC(=O)c1cc[n+](Cc2ccccc2)c(/C=N/O)c1,5.47%
10,COc1cccc(NC(=O)CN(C)C(=O)c2cc(Cl)nc3ccccc23)c1,18.8%
11,COc1ccc(C(C(=O)NCc2ccccc2)n2c(=O)c(-c3ccccc3)nc3ccccc32)cc1 (centres undefined),-24.7%
12,O=C(c1ccccc1)c1ccc(OC(=O)N2CCCC2)cc1,0.6%
13,CC(=O)NC(=S)NNC(=O)c1ccc(Br)cc1,25.8%
14,O=C1C(Cl)=C(Oc2ccccc2)C(=O)c2ccccc21,50.9% (active)
15,C=CCN1C(=O)C2(OCCCO2)c2cccc(Cl)c21,3.13%
16,COc1ccccc1NC(=O)COC(=O)c1ccccc1SCC(=O)N1CCCC1,-8.15%
17,Cc1ccc(N(C(=O)CC2NC(=O)NC2=O)C2(C(=O)NC3CCCC3)CCCCC2)cc1 (centres undefined),-7.81%
18,CN(C)CCCn1c(SCCN2C(=O)c3ccccc3C2=O)nc2ccccc2c1=O,-1.92%
19,CC(C)(C)OC(=O)NCCCCCNC(=O)c1[nH]cnc1C(=O)Nc1nccs1,38.9%
20,COC(=O)C(C)N(C#N)c1nc(C)nc(C)n1 (centres undefined),-2.26%
21,CCOC(=O)/C=C/c1ccccc1O,-4.54%

row,Structure (SMILES),inhibition
1,O=c1oc2ccccc2c(=O)c2ccccc12,3.02%
2,CCOCCn1c(-c2ccccc2)nc2ccccc21,-32.8%
3,COc1ccc(Cl)cc1NC(=O)CCS(=O)(=O)c1cc2c(cc1C)NC(=O)CO2,63.3% (active)
4,CCOc1ccc(NC(=O)N2CCN(CC)CC2)cc1,13.8%
5,CCc1ccc(NC(=O)C(=O)N/N=C(\C)CC(=O)NCCOC)cc1,-6%
6,COc1cccc(OCc2cc(/C=N/NC(=O)c3nc(Cl)c(Cl)c(N)c3Cl)ccc2OC)c1,-5%
7,O=C(COc1ccc(Cl)cc1)NCCSc1ccccc1,0.81%
8,Cc1ccccc1NC(=S)NC(=O)Cc1ccc(Cl)cc1,91.6% (active)
9,COC(=O)[C@]12CCCCC=C1N(Cc1ccc3c(c1)OCO3)C(=O)[C@H](CC(=O)NCc1cccs1)C2,21.1%
10,CCCCc1nc(NCc2ccccc2)c(C#N)c2c1CCCC2,-12.6%
11,CCCCn1nc(C(=O)Nc2ccc(S(=O)(=O)Nc3ncccn3)cc2)c2ccccc2c1=O,-40.3%
12,O=C(Cn1c(N2CCN(C/C=C/c3ccccc3)CC2)nc2ccccc21)c1ccccc1,10.7%
13,CC1CCCCN1C(=S)NCc1ccccc1 (centres undefined),-12.2%
14,CC(C)C[C@H](NC(=O)CC1CCCC1)C(=O)N1CCC[C@H]1C(=O)NCc1ccccc1,-24.5%
15,CCC(C(=O)OCC(=O)Nc1ccc(C(=O)Nc2ccc(OC)cc2)cc1)c1ccccc1 (centres undefined),65.6% (active)
16,COC(=O)[C@]12C[C@H](CC(=O)N3CCN(C(=O)C4CC4)CC3)C(=O)N(Cc3ccc4c(c3)OCO4)C1=C[C@H](C(C)(C)C)O[C@@H]2C,1.35%
17,CC(C)Nc1ncnc2c1nnn2Cc1ccccc1,-8.98%
18,CCOC(=O)[C@]12CCCC=C1N(Cc1ccc3c(c1)OCO3)C(=O)[C@H](CC(=O)NCc1cccs1)C2,-12.1%
19,CCOC(=O)C1C(c2ccc(O)cc2)NC(=O)NC1(O)C(F)(F)F (centres undefined),-14.2%
20,Nc1[nH]c(C(=O)c2ccc(Br)cc2)c(-c2ccc3c(c2)OCO3)c1C(=O)NCCc1c[nH]c2ccccc12,-6.65%
21,Cc1nc2ccc(NC(=O)N3CCC(c4ccccc4)C3)cc2nc1C (centres undefined),-3.01%
